# Shown are actives, neighbours in structure and some others; about 5% of the full set was active somewhere.
# Beta apoptosis: blocks beta cell apoptosis | actives 0.8% (n = 300,000) | INS-1E cytokine-induced death, ATP luminescence, 48 h; percent of positive-control rescue, neutral wells zero | protection from apoptosis, % (concentration not given with the values);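 active = Every replicate reaches about 75%, or at least half do and their mean reaches it too, limit read from the data; inconclusive = At least half of replicates reach the limit but their mean does not; inactive = Under half of replicates reach the limit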;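 note: 0% = cytokine-treated negative control wells and 100% = positive control rescue; higher means more ATP so stronger rescue from cytokine killing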
# UPR XBP1 act: activators of adaptive arm of unfolded protein response (XBP1). AID 463104. actives 0.33% (n = 330,000). CHO-XBP1 luciferase reporter, IRE1-XBP1 UPR activation, luminescence; percent of tunicamycin response, DMSO as zero. activation, % at 20 µM;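 active = versus positive control, 20 µM dose yields 30% or more activation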;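 note: 100% = tunicamycin at 10 µg/mL and 0% = DMSO only wells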
#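 Assay system: CHO-XBP1 luciferase reporter cells; Schedule: 6 h treatment, 37 °C; Detection: glow luminescence from Steady-Glo reagent; Benchmarks: high control tunicamycin 10 µg/mL final, low control DMSO vehicle only.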
# UPR CHOP act: activators of apoptotic arm of unfolded protein response (CHOP). CHO-CHOP luciferase reporter, UPR activation, luminescence; percent of tunicamycin response over DMSO baseline. actives 0.34% (n = 330,000). activation, % at 10 µM;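 active = at 10 µM dose, activation of 40% or more, normalized to positive control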;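 note: 100% = tunicamycin at 10 µg/mL and 0% = DMSO alone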
#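 System: CHO CHOP reporter cells. Amount: 500 cells per well. Buffer or medium: F12 medium, 10% FBS. Compound dosing: one dose, 10 µM in 0.5% DMSO. Incubation: 6 h compound exposure at 37 °C after overnight seeding. Technique: Steady-Glo luciferase luminescence. Benchmarks: tunicamycin and DMSO controls.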
# Mdm2 MdmX PPI: human Mdm2/MdmX binding inhibition. SaOS-2 split-luciferase Mdm2/MdmX complementation, luminescence. actives 3% (n = 330,000). inhibition, % at 8 µM;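 active = inhibition of at least 50% at 8 µM in the primary screen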
# Target sequence (O15151 whole entry, looked up): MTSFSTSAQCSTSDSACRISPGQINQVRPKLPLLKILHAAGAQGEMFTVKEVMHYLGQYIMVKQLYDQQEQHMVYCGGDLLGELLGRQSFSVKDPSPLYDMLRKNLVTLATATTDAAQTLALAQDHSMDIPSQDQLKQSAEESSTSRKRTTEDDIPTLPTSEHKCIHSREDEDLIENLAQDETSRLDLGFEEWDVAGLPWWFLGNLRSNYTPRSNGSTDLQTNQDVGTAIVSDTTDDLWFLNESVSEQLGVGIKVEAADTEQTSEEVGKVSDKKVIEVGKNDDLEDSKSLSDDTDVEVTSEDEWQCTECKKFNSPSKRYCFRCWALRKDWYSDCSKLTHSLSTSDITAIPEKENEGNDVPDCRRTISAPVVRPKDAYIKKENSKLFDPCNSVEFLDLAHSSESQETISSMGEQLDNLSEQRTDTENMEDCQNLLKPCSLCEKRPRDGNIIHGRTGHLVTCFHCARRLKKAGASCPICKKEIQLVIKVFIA
# Target sequence (Q00987 whole entry, looked up): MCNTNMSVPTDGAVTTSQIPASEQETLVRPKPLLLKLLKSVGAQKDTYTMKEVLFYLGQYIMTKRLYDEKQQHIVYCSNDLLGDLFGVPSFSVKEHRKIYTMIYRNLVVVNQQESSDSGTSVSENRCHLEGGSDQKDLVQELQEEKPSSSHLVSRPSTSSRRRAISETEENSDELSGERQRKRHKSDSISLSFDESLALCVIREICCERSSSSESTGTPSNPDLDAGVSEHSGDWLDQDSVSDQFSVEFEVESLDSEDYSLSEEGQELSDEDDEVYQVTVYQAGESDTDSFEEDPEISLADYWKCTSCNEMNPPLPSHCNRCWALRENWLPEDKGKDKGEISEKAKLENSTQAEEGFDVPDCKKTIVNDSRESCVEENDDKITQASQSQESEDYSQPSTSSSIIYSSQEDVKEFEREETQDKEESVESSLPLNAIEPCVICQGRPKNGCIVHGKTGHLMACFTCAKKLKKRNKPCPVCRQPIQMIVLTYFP
# T cruzi inh: T. cruzi replication inhibition. T. cruzi beta-gal in NIH3T3, luminescence, 90 h. inhibition, % (test concentration not listed). actives 1.4% (n = 300,000);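 active = mean inhibition across valid replicates above about 55%, limit read from the data; inconclusive = mean below that limit but half or more replicates reach it; inactive = mean below it, under half of replicates reach it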;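 note: signal also drops with host cell toxicity which is not excluded here; 0% = plate median of DMSO wells and 100% = zero luminescence signal; higher percent means less beta-gal luminescence so fewer parasites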
#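 System – NIH/3T3 host cells with β-galactosidase reporter T. cruzi · Doses – single 50 nL compound addition per well in DMSO · Reagent – 5000 T. cruzi trypomastigotes/well · Medium – Low-serum DMEM with 2% FBS · Timing – ≥90 h infection period, 3 h prior cell attachment · Evaluation – parasite load inhibition, % · Technique – GalScreen luminescence, 60 min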
# CSC inhib: blocks cancer stem cells. cancer stem cell-like cells viability, luminescence. inhibition, % at 7.5 µM. actives 1.1% (n = 300,000); in the data active = inhibition above about 75%; inconclusive = no clear call, values can overlap the other calls; tested in HMLE shEcad cells
# * = called active by the depositor; ? = inconclusive; . = not tested or not shown.
SMILES,Beta apoptosis,UPR XBP1 act,UPR CHOP act,Mdm2 MdmX PPI,T cruzi inh,CSC inhib
COc1ccc(NC(=O)c2nc[nH]c2C(=O)N[C@@H](CC(C)C)C(=O)OC(C)(C)C)cc1,69,6,0,16,35,133*
O=[N+]([O-])c1cc(-c2cnc3ccccc3n2)ccc1Oc1ccc(Cl)cc1,5,1,4,7,0,77*
O=C(CCC(=O)Nc1ccccc1Cl)NNC(=O)Nc1cccc([N+](=O)[O-])c1,1,-6,1,2,-21,-39
CC(Sc1nc2c(cc1C#N)CCCCC2)C(=O)O (centres undefined),4,0,0,6,1,3
Cc1ccsc1/C=N/NC(=O)C1C(=O)NCC1c1ccccc1 (centres undefined),4,1,0,9,-7,-9
Cc1ccc(C(=O)/C=C/c2cc(Br)cc(Br)c2O)o1,3,-1,-1,24,1,94*
COc1ccc(C(=O)N[C@H](C(=O)NCCCSc2ccccc2)C(C)C)cc1,-8,-4,0,20,.,-10
Cc1nn(-c2ccccc2)c(C)c1-c1cc(C(=O)N/N=C/c2ccc(O)cc2)[nH]n1,24,-1,1,22,-4,75*
CCCC(C)NC(=O)COC(=O)c1cc(Br)c(Br)s1 (centres undefined),-4,4,-1,14,-17,-5
Cc1ccc(NC(=O)NNC(=O)C2CC(c3cccs3)=NO2)cc1 (centres undefined),-5,-1,-1,-14,-12,-8
Clc1cccc(CN2CCc3c([nH]c4ccccc34)C2)c1Cl,-2,16,2,41,20,111*
COC(=O)N1C(=O)[C@](c2ccccc2)(C2CCCC2)N1C(=O)OC,1,-3,3,43,0,15
CCCCn1c(N)c(N(CCOC)C(=O)CCNC(=O)c2ccc(Br)cc2)c(=O)[nH]c1=O,-21,2,1,16,-6,-5
Cc1ccc(C#CC[N+](C)(C)CC#Cc2ccccc2)cc1,11,-1,-1,-10,57*,-3
O=C(CN(c1ccc(Br)cc1)S(=O)(=O)c1ccc(Cl)c([N+](=O)[O-])c1)NCCc1ccccc1,3,1,27,34,75*,23
COCCC(=O)N1CCC(Oc2ccc(C(=O)N3CCCCC3COC)cc2)CC1 (centres undefined),1,-1,2,6,-12,4
CC(Nc1nc(-c2ccncc2)nc2ccccc12)c1ccccc1 (centres undefined),-10,5,1,34,61*,67
CCn1c(=NC(=O)CSC(C)=O)sc2ccccc21,-7,1,-3,-14,-10,-6
CCOC(=O)C1CCN(C(=O)c2cccc(S(=O)(=O)N3c4ccccc4CC3C)c2)CC1 (centres undefined),-6,0,0,2,.,-5
CCN(CC)C(=O)C1CCCN(Cc2ccc(N(C)C)cc2)C1 (centres undefined),-2,0,0,14,71*,-6
C=CCn1c(N)c(C(=O)Nc2ccc(C)c(C)c2)c2nc3ccccc3nc21,.,-3,-1,-61,17,19
CN(Cc1c(F)cccc1Cl)C(=O)CCc1c[nH]c2ccccc12,-10,0,2,-1,5,-9
Oc1cccc(C(O)CNCc2ccc(OCc3ccc(Cl)cc3Cl)cc2)c1 (centres undefined),5,2,-1,6,-1,78*
COc1ccc2c(c1)C=C(CN1CCN(Cc3ccccc3C)C(CCO)C1)CO2 (centres undefined),-1,-2,1,19,55*,20
N#Cc1ccc(OCCOCCNC2CCCC2)cc1,-5,0,-1,24,67*,-35
SMILES,Beta apoptosis,UPR XBP1 act,UPR CHOP act,Mdm2 MdmX PPI,T cruzi inh,CSC inhib
COc1ccccc1-n1c2nc3ccccc3nc2c2c(=O)n(-c3cc(C)cc(C)c3)cnc21,2,2,1,17,28,-11
O=C(Oc1c(CN2CCOCC2)cc(Cl)c2cccnc12)c1ccccc1,?,16,14,47,38,12
CCCCCOc1ccc(OC(=O)c2ccncc2)cc1,11,8,2,5,31,93*
CN(C)Cc1nnnn1-c1cccc(-n2nnnc2CN(C)C)c1,-5,-1,1,28,-5,-5
CC1CC(C)CN(CCCNC(=O)c2cc3c(s2)-c2ccccc2OC3)C1 (centres undefined),5,-3,4,38,31,28
c1cncc(-c2nc(NCCCN3CCOCC3)c3c4c(sc3n2)CCC4)c1,8,5,1,-3,73*,-20
COC(=O)Cc1cc(C)cc2c(=O)cc(-c3ccoc3)oc12,-1,1,0,15,5,2
Cc1nn(C(C)C(=O)N2CCCC2)c(=O)c2nn(-c3ccccc3)c(C)c12 (centres undefined),-2,-3,0,7,56*,-11
O=C1NC(=S)S/C1=C\c1cc2ccccc2nc1N1CCCCC1,20,-3,-1,45,-25,114*
CC(=O)c1c(C)[nH]c(C(=O)OCC(=O)Nc2ccc(Cl)cc2[N+](=O)[O-])c1C,113*,-1,6,36,1,-3
COc1ccc(NC(=O)C(=O)NNC(=O)COc2ccc(OC)cc2)cc1,-3,-1,0,14,-20,6
COc1ccc(/C=C/c2ccc3cccc(O)c3n2)cc1Br,22,-1,6,4,44,31
O=c1cc(-c2ccc(Cl)cc2)oc(=O)[nH]1,-6,-5,2,2,-12,0
Cc1ccc(C)c(N2CCN(C(=O)c3ccc(Cn4c(=S)[nH]c5ccc(N6CCOCC6)cc5c4=O)cc3)CC2)c1,-4,0,2,11,75*,25
